Data as given in ChEMBL document CHEMBL4177764 (J Med Chem, 2018).
Active and inactive are the calls of the source. The calls are words filed in the database; no cut-off is given here.

What was measured:
Assay type in all cases: cell-based
[1] = biological target: T1, Aurora kinase A (Homo sapiens) (UniProt O14965); experiment: Induction of aurora A degradation in human NCI-H3122 cells at 250 nM after 16 hrs in presence of […] inhibitor MLN4924 by immunoblot method
T1 sequence (whole entry): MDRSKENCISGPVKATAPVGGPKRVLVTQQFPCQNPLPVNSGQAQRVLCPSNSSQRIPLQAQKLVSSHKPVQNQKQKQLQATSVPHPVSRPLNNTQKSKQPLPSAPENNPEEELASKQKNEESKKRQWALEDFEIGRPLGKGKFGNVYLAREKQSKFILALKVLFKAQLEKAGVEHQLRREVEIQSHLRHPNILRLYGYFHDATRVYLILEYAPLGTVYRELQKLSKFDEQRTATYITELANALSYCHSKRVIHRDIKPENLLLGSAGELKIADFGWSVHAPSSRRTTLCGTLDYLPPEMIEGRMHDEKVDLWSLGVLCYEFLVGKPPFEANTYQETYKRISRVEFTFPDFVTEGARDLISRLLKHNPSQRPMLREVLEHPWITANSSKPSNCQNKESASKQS

[2] = biological target: T1, Aurora kinase A (Homo sapiens); experiment: Induction of aurora A degradation in human CHLA20 cells at 100 nM after 16 hrs in presence of proteasome inhibitor carfilzomib and ABCB1 inhibitor tariquidar by immunoblot method
Procedure, shortened: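 Cells were pre-treated for 2 h with DMSO, carfilzomib, MLN4924 or pomalidomide, then treated with compound for 16 h, with immunoblot read-out. CHLA20 cells also received 125 nM tariquidar throughout.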

[3] = biological target: T2, ALK tyrosine kinase receptor (Homo sapiens, UniProt Q9UM73); experiment: Induction of ALK degradation in human Kelly cells assessed as decrease in ALK phosphorylation at Y1507 at 250 nM after 6 to 48 hrs by immunoblot method
[4] = biological target: T2, ALK tyrosine kinase receptor; experiment: Induction of ALK degradation in human CHLA20 cells assessed as decrease in ALK phosphorylation at Y1507 at 250 nM after 6 to 48 hrs in presence of ABCB1 inhibitor tariquidar by immunoblot method
[5] = biological target: Signal transducer and activator of transcription 3 (Homo sapiens) (UniProt P40763); experiment: Inhibition of STAT3 phosphorylation at Y705 in human Kelly cells at 250 nM after 6 to 48 hrs by immunoblot method
[6] = biological target: Signal transducer and activator of transcription 3 (Homo sapiens) (UniProt P40763); experiment: Inhibition of STAT3 phosphorylation at Y705 in human CHLA20 cells at 250 nM after 6 to 48 hrs in presence of ABCB1 inhibitor tariquidar by immunoblot method
[7] = biological target: Ribosomal protein S6 kinase alpha-1 (Homo sapiens) (UniProt Q15418); experiment: Induction of RPS6KA1 degradation in human Kelly cells at 10 to 160 nM after 16 hrs by immunoblot method
[8] = biological target: T1, Aurora kinase A (Homo sapiens); experiment: Induction of aurora A degradation in human Kelly cells at 10 to 160 nM after 16 hrs by immunoblot method
Procedure, shortened: (§1)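 Kelly and CHLA20 neuroblastoma cells were treated with dose titrations for 16 h, then Aurora A was detected by immunoblot. CHLA20 cells were always co-treated with 125 nM tariquidar, an ABCB1 inhibitor.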

[9] = biological target: T1, Aurora kinase A (Homo sapiens); experiment: Induction of aurora A degradation in human CHLA20 cells at 10 to 160 nM after 16 hrs by immunoblot method; procedure, shortened: as §1
[10] = biological target: T1, Aurora kinase A (Homo sapiens); experiment: Induction of aurora A degradation in human NCI-H3122 cells at 0.01 to 1 uM after 16 hrs by immunoblot method
Procedure, shortened: (§2)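 H3122 (EML4-ALK NSCLC) and Karpas 299 (NPM-ALK ALCL) cells were exposed to dose titrations for 16 h. ALK and Aurora A levels were then assessed by immunoblot.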

[11] = biological target: T1, Aurora kinase A (Homo sapiens); experiment: Induction of aurora A degradation in human KARPAS299 cells at 0.01 to 1 uM after 16 hrs by immunoblot method; procedure, shortened: as §2

Chain of Ribosomal protein S6 kinase alpha-1 (Homo sapiens) (Q15418 whole entry): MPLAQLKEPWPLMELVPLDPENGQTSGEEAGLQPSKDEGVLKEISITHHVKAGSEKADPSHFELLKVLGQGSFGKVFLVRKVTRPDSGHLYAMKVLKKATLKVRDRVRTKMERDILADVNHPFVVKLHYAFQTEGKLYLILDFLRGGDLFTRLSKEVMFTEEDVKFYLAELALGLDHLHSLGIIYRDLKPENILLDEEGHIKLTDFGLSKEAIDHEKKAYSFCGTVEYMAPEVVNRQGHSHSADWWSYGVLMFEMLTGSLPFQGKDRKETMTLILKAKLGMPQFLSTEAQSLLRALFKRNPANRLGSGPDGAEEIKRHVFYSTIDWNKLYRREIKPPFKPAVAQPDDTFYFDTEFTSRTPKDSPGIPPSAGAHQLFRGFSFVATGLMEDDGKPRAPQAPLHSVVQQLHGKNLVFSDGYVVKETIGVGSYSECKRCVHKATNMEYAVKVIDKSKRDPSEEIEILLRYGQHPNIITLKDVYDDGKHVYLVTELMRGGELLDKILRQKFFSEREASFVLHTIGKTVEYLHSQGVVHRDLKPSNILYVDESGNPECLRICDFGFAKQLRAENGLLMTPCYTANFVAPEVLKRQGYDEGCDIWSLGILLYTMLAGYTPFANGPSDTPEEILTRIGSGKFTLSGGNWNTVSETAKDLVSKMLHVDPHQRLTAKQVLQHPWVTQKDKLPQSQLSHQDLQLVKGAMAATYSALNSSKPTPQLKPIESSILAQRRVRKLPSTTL
T2 sequence (Q9UM73 19-1620 limits assumed): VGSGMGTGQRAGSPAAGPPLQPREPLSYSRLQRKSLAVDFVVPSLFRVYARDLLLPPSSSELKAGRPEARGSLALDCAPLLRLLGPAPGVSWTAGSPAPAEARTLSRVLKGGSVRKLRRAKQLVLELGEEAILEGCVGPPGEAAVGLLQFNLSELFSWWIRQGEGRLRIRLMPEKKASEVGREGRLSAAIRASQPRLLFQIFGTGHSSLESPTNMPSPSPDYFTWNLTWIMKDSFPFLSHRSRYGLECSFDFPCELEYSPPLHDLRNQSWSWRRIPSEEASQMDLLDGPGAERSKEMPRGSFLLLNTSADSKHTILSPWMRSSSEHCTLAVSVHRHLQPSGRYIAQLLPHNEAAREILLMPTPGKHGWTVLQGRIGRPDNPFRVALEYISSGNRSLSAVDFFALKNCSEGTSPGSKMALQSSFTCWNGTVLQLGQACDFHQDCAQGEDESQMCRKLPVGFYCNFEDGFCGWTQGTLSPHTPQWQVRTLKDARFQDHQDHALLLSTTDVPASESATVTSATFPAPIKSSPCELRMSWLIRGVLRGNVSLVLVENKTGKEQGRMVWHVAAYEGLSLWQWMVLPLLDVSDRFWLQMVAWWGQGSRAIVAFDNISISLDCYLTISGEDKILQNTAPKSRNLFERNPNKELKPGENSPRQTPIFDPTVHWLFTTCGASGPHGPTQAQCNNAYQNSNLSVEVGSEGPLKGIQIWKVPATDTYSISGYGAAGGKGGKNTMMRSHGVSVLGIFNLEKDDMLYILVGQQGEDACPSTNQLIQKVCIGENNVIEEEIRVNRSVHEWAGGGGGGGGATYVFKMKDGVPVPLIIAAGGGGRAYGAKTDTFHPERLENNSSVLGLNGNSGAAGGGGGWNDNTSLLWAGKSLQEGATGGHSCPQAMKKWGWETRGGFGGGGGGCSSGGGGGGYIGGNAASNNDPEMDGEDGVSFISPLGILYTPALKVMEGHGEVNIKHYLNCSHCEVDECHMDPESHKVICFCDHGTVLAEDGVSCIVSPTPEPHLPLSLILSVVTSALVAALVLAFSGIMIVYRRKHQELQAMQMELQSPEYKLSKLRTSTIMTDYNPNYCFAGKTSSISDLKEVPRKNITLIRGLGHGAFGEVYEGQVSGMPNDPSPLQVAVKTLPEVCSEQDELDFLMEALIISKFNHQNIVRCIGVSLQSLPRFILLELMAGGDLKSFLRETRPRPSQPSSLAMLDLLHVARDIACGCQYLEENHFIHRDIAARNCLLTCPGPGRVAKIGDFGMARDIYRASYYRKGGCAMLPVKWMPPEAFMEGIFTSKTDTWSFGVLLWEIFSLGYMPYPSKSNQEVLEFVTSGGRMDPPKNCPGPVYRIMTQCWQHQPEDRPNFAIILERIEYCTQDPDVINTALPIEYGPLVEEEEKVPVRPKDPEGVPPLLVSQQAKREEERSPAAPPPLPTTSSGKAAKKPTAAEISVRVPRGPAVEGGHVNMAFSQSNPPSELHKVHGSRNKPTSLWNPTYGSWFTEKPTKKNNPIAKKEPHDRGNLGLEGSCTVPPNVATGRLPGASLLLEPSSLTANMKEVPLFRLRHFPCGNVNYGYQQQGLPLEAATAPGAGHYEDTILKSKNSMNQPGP
Chain of Signal transducer and activator of transcription 3 (Homo sapiens) (P40763 whole entry): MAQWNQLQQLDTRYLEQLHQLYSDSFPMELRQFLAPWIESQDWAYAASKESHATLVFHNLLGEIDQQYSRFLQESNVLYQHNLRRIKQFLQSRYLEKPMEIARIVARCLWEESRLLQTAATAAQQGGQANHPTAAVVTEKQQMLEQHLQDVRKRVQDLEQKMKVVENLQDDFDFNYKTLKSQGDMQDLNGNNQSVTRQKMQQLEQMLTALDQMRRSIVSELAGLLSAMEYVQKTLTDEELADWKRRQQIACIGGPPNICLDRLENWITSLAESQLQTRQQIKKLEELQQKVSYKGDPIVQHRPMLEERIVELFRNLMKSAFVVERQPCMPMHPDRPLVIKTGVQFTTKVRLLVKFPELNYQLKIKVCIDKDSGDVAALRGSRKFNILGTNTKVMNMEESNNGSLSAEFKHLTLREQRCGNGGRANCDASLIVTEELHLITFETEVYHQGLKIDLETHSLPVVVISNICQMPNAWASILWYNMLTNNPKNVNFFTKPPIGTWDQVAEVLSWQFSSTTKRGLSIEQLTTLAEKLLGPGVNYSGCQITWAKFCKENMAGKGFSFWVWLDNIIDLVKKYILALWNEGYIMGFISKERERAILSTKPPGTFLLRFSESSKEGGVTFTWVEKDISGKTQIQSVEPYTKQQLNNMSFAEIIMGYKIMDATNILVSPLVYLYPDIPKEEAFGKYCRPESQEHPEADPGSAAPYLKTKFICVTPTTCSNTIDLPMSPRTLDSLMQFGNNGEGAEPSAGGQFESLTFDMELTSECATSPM

SMILES: Cc1cc(Nc2ncc(Cl)c(Nc3ccccc3S(=O)(=O)C(C)C)n2)c(OC(C)C)cc1C1CCN(CCOCCOCCNC(=O)CNc2cccc3c2C(=O)N(C2CCC(=O)NC2=O)C3=O)CC1 (centres undefined)
- Activity [1]: inactive
- Activity [2]: inactive
- Activity [3]: Active
- Activity [4]: Active
- inhibition [5]: Active
- inhibition [6]: Active
- Activity [7]: Active

SMILES: COc1cc(N2CCN(CCOCCOCCNC(=O)CNc3cccc4c3C(=O)N(C3CCC(=O)NC3=O)C4=O)CC2)ccc1Nc1ncc(Cl)c(Nc2ccccc2S(=O)(=O)C(C)C)n1 (centres undefined)
- Activity [1]: inactive
- Activity [8]: Active
- Activity [9]: Active
- Activity [10]: Active
- Activity [11]: Active
- Activity [2]: inactive
- Activity [7]: Active
